# Screening data (PubChem)
# Cl transport mod: KCC2 cotransporter modulators, thallium flux, primary screen, cell-based, HEK293 KCC2, FluoZin-2 fluorescence, MLSMR; Solute carrier family 12 member 5 (Homo sapiens), Q9H2X9; KCC2 cells, thallium flux FluoZin-2 fluorescence; B-score of Tl+ flux slope (higher = more flux/activation; lower = inhibition) at 10 µM; actives 2.2% (n = 190,000); AID 1456, 2008;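 active = thallium flux slope and its plate-corrected score both differing from the plate sample mean at a set confidence after two filtering rounds, in either direction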;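 note: slope of fluorescence scaled to starting intensity during 10 to 20 s after thallium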
# L major viab: Leishmania major promastigote growth inhibition, primary screen. actives 9% (n = 200,000). inhibition, % at 10 µM. Leishmania major promastigotes, resazurin fluorescence viability; in the data active = inhibition above about 50%;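 note: promastigotes grown with compound for 44 hours at 28 °C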
# Diaph inh CS: diaphorase inhibitors and chemical oxidizers, primary screen, counter-screen for diaphorase-coupled primary assays, biochemical, uHTS, resorufin fluorescence. actives 0.69% (n = 190,000). diaphorase resazurin-to-resorufin fluorescence, NADH, 16 min; bacterial (C. kluyveri) enzyme, not human. inhibition, % at 20 µM;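 active = primary screen inhibition at 20 µM above a set limit, cut at about 50% in these data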
#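 controls = No-NADH positive control and DMSO neutral control | system = Clostridium kluyveri diaphorase enzyme | timing = reaction incubation of 16 min at room temperature | signal = resorufin fluorescence 544/590 nm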
# Diaphorase act: compounds boosting diaphorase resazurin reduction – biochemical, uHTS, resorufin fluorescence, counter-screen for diaphorase-coupled primary assays, primary screen | activation factor at 20 µM | actives 0.005% (n = 190,000) | Diaphorase/resazurin coupled assay, 16 min; active compounds read high; 1 = vehicle wells, 0 = NADH-free wells;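 active = diaphorase activity raised at least twofold by the compound at 20 µM; inactive = activation factor below 2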
#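 Assay system: Purified diaphorase enzyme from Clostridium kluyveri | Amount: Enzyme 0.07 U/mL final | Dosing: Compound 20 µM once, DMSO 1% | Timing: 16 min reaction at room temperature | Detection: Fluorescence, excitation 544 nm and emission 590 nm | Evaluation: Higher resorufin formation from activation or reduction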
# ROMK primary: ROMK potassium channel modulators, primary screen, cell-based, thallium flux, MLSMR library; ATP-sensitive inward rectifier potassium channel 1 (Homo sapiens), P48048; Tet-inducible ROMK, thallium flux fluorescence; actives lie on both sides; B-score at 10 µM; actives 2% (n = 130,000); AID 1918, 2009;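 active = signal ratio slope over the read window, or its plate-corrected B-score, at least 3 SD from the plate mean, either direction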;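 note: B-score of the F/F0 ratio slope over 7 to 12 s after thallium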
# Target sequence (P48048 whole entry, looked up): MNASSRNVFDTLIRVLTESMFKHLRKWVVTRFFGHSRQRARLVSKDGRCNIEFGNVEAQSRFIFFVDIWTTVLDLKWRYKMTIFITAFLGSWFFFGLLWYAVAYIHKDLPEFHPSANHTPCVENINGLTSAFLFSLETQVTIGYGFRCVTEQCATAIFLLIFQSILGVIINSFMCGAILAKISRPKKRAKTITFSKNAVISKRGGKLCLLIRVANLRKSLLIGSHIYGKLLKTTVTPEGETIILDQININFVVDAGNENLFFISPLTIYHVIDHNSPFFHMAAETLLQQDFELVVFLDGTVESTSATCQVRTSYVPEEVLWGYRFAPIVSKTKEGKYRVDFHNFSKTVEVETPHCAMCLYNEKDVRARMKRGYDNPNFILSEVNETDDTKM
# WT yeast gro inh: growth inhibition of WT strain, primary screen, mitochondrial fusion inhibitor project, WT and mutant strains, chemical genetic | mitochondrial fusion phenotypic screen | inhibition, % at 10 µM | actives 2.1% (n = 190,000) | AID 1362, 2008; in the data active = inhibition above about 58%; tested in S. cerevisiae
# Numbers stand for hits; 0 = inactive; - = no result given. Shown are actives, neighbours in structure and some others; about 12% of the full set was active somewhere.
SMILES,Cl transport mod,L major viab,Diaph inh CS,Diaphorase act,ROMK primary,WT yeast gro inh
O=C(N/N=C/c1ccc([N+](=O)[O-])o1)c1cc2c(ccc3ccccc32)o1,0,98.7,0,0,0,0
OC(COc1ccc(-c2ccccc2)cc1)CN1CCOCC1 (centres undefined),0,93.2,0,0,0,0
Cc1cc(=O)n2[nH]c(-c3ccc(Cl)cc3)cc2n1,0,0,0,0,-,0
O=C1NC(=S)S/C1=C\c1ccc(SCc2ccccc2)o1,29,0,0,0,0,83
O=C(Oc1cccc(C(=S)N2CCCCC2)c1)c1ccccc1,0,0,0,0,0,60
COc1ccc(C2=NN(C(=O)CSc3ncccn3)C(c3cccc(OC)c3OC)C2)cc1 (centres undefined),-,78.6,0,0,0,0
CCOC(=O)c1c(C)oc2c1c(C(c1ccncc1)N1CCOCC1)c(O)c1ccccc12 (centres undefined),-,72.7,0,0,-,0
CCOc1ccccc1C1N=C(c2ccc(OC)cc2)CC(c2ccccc2O)N1 (centres undefined),0,51,0,0,0,0
C=CCc1ccc(OCCOCCOc2cccc3ccc(C)nc23)c(OC)c1,0,0,0,0,0,0
Cc1nn(CC(=O)NCc2cccc3ccccc23)c(=O)c2ccccc12,0,0,0,0,-,0
O=[N+]([O-])c1ccc(-c2cn(-c3ccc(Cl)cc3)c(=S)[nH]2)cc1,3.7,0,0,0,-,0
Cc1nc2ccccn2c1C(=O)/C=C/c1ccc(F)cc1,0,86.3,0,0,-,0
CCOc1ccc(/C=C/C(O)=C2/C(=O)N(C)C3(C)CC2c2ccccc2O3)cc1OC (centres undefined),0,65,0,0,0,0
COCCOC(=O)C1=C(C)NC(=S)NC1/C=C/c1ccccc1 (centres undefined),0,0,0,0,0,0
CC1(C)CC(=O)C2=C(C1)OC1=C(C(=O)CC(C)(C)C1)C2(C)C,0,0,0,0,0,0
Brc1ccc(-c2ncc3ccccn23)cc1,0,-,-,-,-,-
N#CC1=C(N)Oc2ccc3ccc(O)cc3c2C1c1cccnc1 (centres undefined),0,0,0,0,-,0
CCNC(=S)Nc1cccc(S(=O)(=O)Nc2ccccc2OC)c1,0,-,-,-,-,-
O=C(CCNC(=O)c1ccccc1Cl)Nc1cccc(C(F)(F)F)c1,0,65.2,0,0,-,0
COc1ccc(Cn2nnnc2C(C(C)C)N2CCN(c3ccccc3OC)CC2)cc1 (centres undefined),0,0,0,0,-,0
CCCNc1cc(C)oc(=O)c1C(=O)CC,0,0,0,0,0,0
Cc1cc(-c2sccc2C)nc(-n2cccc2)n1,0,0,0,0,-,68
CCc1ccc(S(=O)(=O)c2ccc(-n3nc(C)cc3N)cc2)cc1,0,0,0,0,0,0
NC(N)=N/N=C/c1cccc(Cl)c1Cl,-,100,0,0,0,0
COC12NC(=O)N(C)C1(OC)C(=O)N(C)C(=O)N2C (centres undefined),0,0,0,0,0,0
SMILES,Cl transport mod,L major viab,Diaph inh CS,Diaphorase act,ROMK primary,WT yeast gro inh
CSC1=C(C#N)C(c2ccncc2)C(C(=O)Nc2ccccc2)=C(C)N1 (centres undefined),0,0,0,0,0,0
Cc1noc(C)c1COC(=O)[C@H](C)NS(=O)(=O)c1ccc(Cl)c(Cl)c1,-,72.5,0,0,0,0
CCOC(=O)N1CCN(c2ncnc3c2[nH]c2ccc(F)cc23)CC1,0,0,0,0,-,0
COc1ccc(N2CCN(C(=O)c3ccccc3)CC2)c([N+](=O)[O-])c1,0,0,0,0,0,0
CSc1ccc(C(=S)N2CCN(C)CC2)cc1,-,94,0,0,0,0
C=CCc1ccc(OCC(O)CO)c(OC)c1 (centres undefined),0,0,0,0,0,0
Cc1ccc(C(=O)Nc2nnc(-c3ccco3)o2)cc1,0,0,0,0,-,0
Cc1nc2ccccn2c1C(=O)N/N=C/c1ccc([N+](=O)[O-])o1,0,100.0,0,0,-,0
O=C(CN1CCCC1)Nc1ccc([N+](=O)[O-])cc1,0,0,0,0,0,0
Oc1ccc(Br)cc1/C=N/Nc1nc(N2CCCCC2)nc(N2CCOCC2)n1,0,91,0,0,0,0
CCN1CCN(C(c2ccc(F)cc2)c2nnnn2Cc2ccc3c(c2)OCO3)CC1 (centres undefined),0,0,0,0,0,0
CN(C)CCNC(=O)CN1C(=O)COc2ccc(C(C)(C)C)cc21,0,0,0,0,-,0
COc1ccc(Cn2cnc3c(N)c(C)c(C)cc32)cc1,0,0,0,0,0,0
Cc1nc(C(=O)N2CCc3c([nH]c4ccccc34)C2c2ccccn2)cs1 (centres undefined),0,0,-,-,-,0
Cc1ccc(N2CCN(C(=O)c3ccccc3NC(=O)/C=C\C(=O)O)CC2)cc1,0,0,0,0,0,0
Cc1ccsc1/C=N/NC(=O)CNC(=O)c1cccc([N+](=O)[O-])c1C,0,0,0,0,0,0
Cc1ccc(SCC(=O)Nc2ccc(N3CCN(C)CC3)c(F)c2)c(C)c1,0,100.1,0,0,0,0
CC1(C)CC(CCN(Cc2ccccc2)C(=O)c2ccco2)(c2ccccc2)CCO1 (centres undefined),0,0,0,0,-,63
C=CCn1cn[nH]c1=S,0,0,0,0,0,0
CC(C)Oc1ccc(/C=N/NC(=O)c2ccc(N(Cc3ccccc3)S(C)(=O)=O)cc2)cc1,0,0,0,0,0,0
CCOC(=O)c1cc(NC(=O)Nc2nccs2)c(C)nc1C,0,0,0,0,0,0
COc1ccc(C(=O)NC(=S)NNC(=O)c2cnccn2)cc1OC,0,100,74,0,-,0
COC(=O)N1CCN(CCc2ccccc2)CC1,0,96.9,0,0,0,0
CCOc1nc(-c2ccccc2Cl)nc2ccccc12,0,-,-,-,-,-
CC(C)(C)C(=O)OCCNc1nc(-c2ccccc2)nc2ccccc12,0,53.7,0,0,-,0
